Data set [1] concerns CC(=O)N[C@H]1[C@@H](OP(=O)(O)OP(=O)(O)OC[C@H]2O[C@@H](n3ccc(=O)[nH]c3=O)[C@H](O)[C@@H]2O)O[C@H](C)C(=O)[C@@H]1O. In words: purified protein. To be noted: conditions not stated separately for this enzyme.
A further data set concerns N[C@@H](CCC(=O)O)C(=O)O. In words: purified protein. To be noted: conditions not stated separately for this enzyme.
In data set [2] the test system is CC(=O)N[C@H]1[C@@H](OP(=O)(O)OP(=O)(O)OC[C@H]2O[C@@H](n3ccc(=O)[nH]c3=O)[C@H](O)[C@@H]2O)O[C@H](C)[C@@H](N)[C@@H]1O. Briefly: purified protein. To be noted: conditions not stated separately for this enzyme.
Data set [3] deals with CC(=O)SCCNC(=O)CCNC(=O)[C@H](O)C(C)(C)COP(=O)(O)OP(=O)(O)OC[C@H]1O[C@@H](n2cnc3c(N)ncnc32)[C@H](O)[C@@H]1OP(=O)(O)O. Briefly: purified protein. To be noted: conditions not stated separately for this enzyme.
In another data set the test system is WeeI. In words: continuous DTNB. Type of data set: biochemical, Acinetobacter baumannii. To be noted: AcCoA saturating, 5 mM MgCl2, 50 mM HEPES pH 7.4, 25 °C. The method, boiled down:
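AcCoA and UDP-4-amino varied separately, the other held saturating; AcCoA Km taken at 4 mM UDP-4-amino. Initial rates from the linear portion over 5 min; duplicates; background without UDP-4-amino subtracted.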

The next data set has as its target WeeH (Acinetobacter baumannii, UniProt V5RC66). In words: radioactive transfer to Und-P, organic extraction. To be noted: undecaprenyl phosphate, 50 mM MgCl2, 30 mM Tris-acetate pH 8.0, 1% Triton X-100, 3% DMSO, 25 °C. The format is biochemical.

Broadly, the Km is the concentration of substrate that gives half-maximal velocity. In general, kcat refers to the number of substrate molecules converted per active site and unit of time at saturation. Usually kcat/Km stands for the turnover number divided by the Michaelis constant. On to “PglE (Campylobacter jejuni subsp. jejuni NCTC 11168 = ATCC 700819)”, for which, in data set [1], the Michaelis constant (Km) worked out at 366 ± 57 µM, the kcat stood at 2.4 ± 0.1 s⁻¹ and the kcat/Km worked out at 6600 M⁻¹ s⁻¹. Also, in the data set on N[C@@H](CCC(=O)O)C(=O)O, the Michaelis-Menten constant (Km) was 11,000 ± 340 μM, the kcat came out at 0.028 ± 0.0003 s⁻¹ and the specificity constant (kcat/Km) came out at 2.6 M⁻¹ s⁻¹.
For “PglB-ATD (Neisseria gonorrhoeae FA 1090)”, in data set [2], the Km is 192 ± 26 µM, the kcat was found to be 2000 ± 82 s⁻¹ and the kcat/Km is 1e+07 M⁻¹ s⁻¹. In data set [3], the Michaelis constant (Km) amounted to 338 ± 47 µM, the kcat turned out to be 2300 ± 110 s⁻¹ and the kcat/Km came to 6.9e+06 M⁻¹ s⁻¹.
For `CC(=O)N[C@H]1[C@@H](OP(=O)(O)OP(=O)(O)OC[C@H]2O[C@@H](n3ccc(=O)[nH]c3=O)[C@H](O)[C@@H]2O)O[C@H](C)[C@@H](N)[C@@H]1O` [UDP-4-amino, UDP-2-acetamido-4-amino-2,4,6-trideoxy-α-D-glucose], the Michaelis-Menten constant (Km) in the data set on WeeI stood at 4300 ± 140 µM.
Turning to `CC(=O)N[C@H]1[C@@H](OP(=O)(O)OP(=O)(O)OC[C@H]2O[C@@H](n3ccc(=O)[nH]c3=O)[C@H](O)[C@@H]2O)O[C@H](C)[C@@H](NC(C)=O)[C@@H]1O` [UDP-diNAcBac, UDP-2,4-diacetamido-2,4,6-trideoxy-α-D-glucose], the “radioactive transfer to Und-P, organic extraction” value on WeeH is recorded as “This phosphoglycosyltransferase exhibited clear selectivity for UDP-diNAcBac over all other UDP-sugars”.
Turning to “PglD (Campylobacter jejuni subsp. jejuni NCTC 11168 = ATCC 700819)”, in data set [2], the Km worked out at 311 ± 23 µM, the catalytic constant (kcat) was 12000 ± 380 s⁻¹ and the kcat/Km was determined as 4e+07 M⁻¹ s⁻¹. For the same molecule, in data set [3], the Km turned out to be 194 ± 30 µM, the kcat came out at 11000 ± 500 s⁻¹ and the specificity constant (kcat/Km) is 5.5e+07 M⁻¹ s⁻¹.

Values taken from publication PMC3722612 (Archives of biochemistry and biophysics, 2013).
